Measurements as given in ChEMBL document CHEMBL1145466, “Effects of carbapenem exposure on the risk for digestive tract carriage of intensive care unit-endemic carbapenem-resistant Pseudomonas aeruginosa strains in critically ill patients” (2007).

Assays:
[1] = test system: Pseudomonas aeruginosa; test: Antimicrobial activity against carbapenem-resistant Pseudomonas aeruginosa isolate; assay type: functional
Summary of the method: (§1)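 P. aeruginosa isolates came from rectal and oropharyngeal swabs of ICU patients, plated on MacConkey agar and incubated at 37°C for 48 h. Gram-negative, oxidase-positive bacilli were identified by conventional biochemical tests. Intermediate isolates were scored as resistant. Clonality was checked by PFGE (6 V/cm, 14°C, 23 h, 5–25 s pulses), read by Tenover criteria.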

[2] = test system: Pseudomonas aeruginosa; test: Antimicrobial activity against carbapenem-resistant Pseudomonas aeruginosa assessed as percent resistant isolates; assay type: functional; summary of the method: as §1

CC(O)[C@H]1C(=O)N2C(C(=O)O)=C(SCCNC=N)C[C@H]12 (single isomer, unassigned) [IMIPENEM ANHYDROUS]
MIC [1]: ≥ 8 µg/mL
Activity [2]: 100%

NCC[C@H](O)C(=O)N[C@@H]1C[C@H](N)[C@@H](O[C@H]2O[C@H](CN)[C@@H](O)[C@H](O)[C@H]2O)[C@H](O)[C@H]1O[C@H]1O[C@H](CO)[C@@H](O)[C@H](N)[C@H]1O [AMIKACIN]
MIC [1]: > 16 µg/mL
Activity [2]: 19%

C[C@H]1[C@H](NC(=O)/C(=N\OC(C)(C)C(=O)O)c2csc(N)n2)C(=O)N1S(=O)(=O)O [AZTREONAM]
MIC [1]: > 8 µg/mL
Activity [2]: 33%

CC(C)(O/N=C(\C(=O)N[C@@H]1C(=O)N2C(C(=O)[O-])=C(C[n+]3ccccc3)CS[C@H]12)c1csc(N)n1)C(=O)O [CEFTAZIDIME]
MIC [1]: > 8 µg/mL
Activity [2]: 28.5%

O=C(O)c1cn(C2CC2)c2cc(N3CCNCC3)c(F)cc2c1=O [CIPROFLOXACIN]
MIC [1]: ≥ 2 µg/mL
Activity [2]: 59.5%

C[C@@H](O)[C@H]1C(=O)N2C(C(=O)O)=C(S[C@@H]3CN[C@H](C(=O)N(C)C)C3)[C@H](C)[C@H]12 [MEROPENEM]
MIC [1]: ≥ 8 µg/mL
Activity [2]: 59.5%

CCN1CCN(C(=O)N[C@@H](C(=O)N[C@@H]2C(=O)N3[C@@H]2SC(C)(C)[C@@H]3C(=O)O)c2ccccc2)C(=O)C1=O [PIPERACILLIN]
MIC [1]: > 64 µg/mL
Activity [2]: 21%

CC1(C)S[C@@H]2[C@H](NC(=O)[C@H](C(=O)O)c3ccsc3)C(=O)N2[C@H]1C(=O)O [TICARCILLIN]
MIC [1]: > 64 µg/mL
Activity [2]: 28.5%

NC[C@H]1O[C@H](O[C@H]2[C@H](O)[C@@H](O[C@H]3O[C@H](CO)[C@@H](O)[C@H](N)[C@H]3O)[C@H](N)C[C@@H]2N)[C@H](N)C[C@@H]1O [TOBRAMYCIN]
MIC [1]: > 4 µg/mL
Activity [2]: 55%
